Laboratory results from ChEMBL document CHEMBL1795239, “MAO inhibitory activity modulation: 3-Phenylcoumarins versus 3-benzoylcoumarins” (Bioorg Med Chem Lett, 2011).

Legend:
Homo sapiens = species on record: Homo sapiens; test: Selectivity index, ratio of IC50 for human recombinant MAO-A to human recombinant MAO-B
Summary of the method: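 MAO-B selectivity index is IC50(MAO-A)/IC50(MAO-B). Both IC50s come from the fluorimetric Amplex Red/peroxidase assay with 1 mM p-tyramine, using recombinant hMAO-A and hMAO-B from baculovirus-infected insect cells.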

[1] = target: T1, Amine oxidase [flavin-containing] A (Homo sapiens, UniProt P21397); test: Inhibition of human recombinant MAO-A using p-tyramine substrate by fluorometric method
T1 sequence (P21397 whole entry): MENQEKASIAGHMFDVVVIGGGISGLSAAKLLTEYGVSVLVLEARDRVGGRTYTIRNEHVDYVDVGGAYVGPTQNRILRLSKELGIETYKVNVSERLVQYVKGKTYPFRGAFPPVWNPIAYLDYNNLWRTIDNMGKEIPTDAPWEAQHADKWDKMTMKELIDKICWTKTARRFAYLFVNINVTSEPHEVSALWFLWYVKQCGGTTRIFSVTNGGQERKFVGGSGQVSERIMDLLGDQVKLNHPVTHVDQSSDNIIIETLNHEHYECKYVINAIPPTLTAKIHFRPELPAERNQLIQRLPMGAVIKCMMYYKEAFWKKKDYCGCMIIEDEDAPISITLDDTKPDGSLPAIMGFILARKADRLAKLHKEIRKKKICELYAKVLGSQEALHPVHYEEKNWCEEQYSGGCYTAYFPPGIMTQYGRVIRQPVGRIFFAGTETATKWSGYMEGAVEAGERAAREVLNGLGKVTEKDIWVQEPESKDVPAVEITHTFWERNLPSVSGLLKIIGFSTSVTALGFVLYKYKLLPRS

[2] = target: T2, Amine oxidase [flavin-containing] B (Homo sapiens, UniProt P27338); test: Inhibition of human recombinant MAO-B using p-tyramine substrate by fluorometric method
T2 sequence (P27338 whole entry): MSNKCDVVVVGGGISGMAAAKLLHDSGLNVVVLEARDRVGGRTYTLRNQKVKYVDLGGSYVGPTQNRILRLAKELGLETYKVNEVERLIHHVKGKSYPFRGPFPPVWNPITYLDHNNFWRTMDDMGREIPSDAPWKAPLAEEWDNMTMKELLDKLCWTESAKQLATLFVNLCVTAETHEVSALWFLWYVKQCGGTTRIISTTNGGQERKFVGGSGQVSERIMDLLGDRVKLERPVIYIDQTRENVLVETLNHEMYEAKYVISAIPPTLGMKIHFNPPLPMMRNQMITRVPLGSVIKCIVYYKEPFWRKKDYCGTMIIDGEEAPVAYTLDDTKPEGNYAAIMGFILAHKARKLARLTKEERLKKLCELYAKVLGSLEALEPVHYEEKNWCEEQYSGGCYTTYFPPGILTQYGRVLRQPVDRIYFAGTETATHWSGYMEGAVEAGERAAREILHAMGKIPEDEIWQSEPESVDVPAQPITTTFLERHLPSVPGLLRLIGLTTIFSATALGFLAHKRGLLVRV

[3] = target: T1, Amine oxidase [flavin-containing] A; test: Inhibition of human recombinant MAO-A using p-tyramine substrate at 100 uM by fluorometric method
Summary of the method: (§1)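 Recombinant human MAO-A or MAO-B expressed in baculovirus-infected BTI insect cells. Enzyme amounts set so both isoforms give the same rate, 165 pmol p-tyramine/min. Assay run in 0.05 M sodium phosphate pH 7.4 at 37 °C with compounds at several concentrations, 200 Amplex Red, 1 U/mL horseradish peroxidase and 1 mM p-tyramine. Resorufin fluorescence (ex 545/em 590 nm) read over a linear 15 min window. Vehicle controls run alongside.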

[4] = target: T2, Amine oxidase [flavin-containing] B; test: Inhibition of human recombinant MAO-B using p-tyramine substrate at 100 uM by fluorometric method; conditions: for inhibition (INH): 100 µM; summary of the method: as §1

Row | SMILES | Ratio IC50 (Homo sapiens) | IC50 [1] [µM] | IC50 [2] [µM] | inhibition (INH) [3] | inhibition (INH) [4] | inhibition at 100 µM [4] [%]
1 | O=c1oc2c(O)cc(Br)cc2cc1-c1ccc(O)cc1 | 1.2 | 20.7 | 16.9 |  |  | 
2 | COc1ccc(-c2cc3cc(Br)cc(OC)c3oc2=O)cc1 | > 74100 |  | 0.00135 | Not Active |  | 
3 | O=c1oc2c(O)cc(Br)cc2cc1-c1ccccc1 | > 3.2 |  | 30.9 | Not Active |  | 
4 | COc1cc(Br)cc2cc(C(=O)c3ccccc3)c(=O)oc12 |  |  |  | Not Active | Not Active | 
5 | COc1cc(Br)cc2cc(-c3ccccc3)c(=O)oc12 | > 1200 |  | 0.0835 | Not Active |  | 
6 | O=C(c1ccc(O)cc1)c1cc2cc(Br)cc(O)c2oc1=O | 0.19 | 19.2 |  |  |  | 45
7 | COc1ccc(C(=O)c2cc3cc(Br)cc(OC)c3oc2=O)cc1 |  |  |  | Not Active | Not Active | 
8 | O=C(c1ccccc1)c1cc2cc(Br)cc(O)c2oc1=O | 0.63 | 46.8 | 73.9 |  |  | 
